Measurements taken from ChEMBL document CHEMBL4321807, “Cyanine-Gemcitabine Conjugates as Targeted Theranostic Agents for Glioblastoma Tumor Cells” (J Med Chem, 2019).
The source made the active and inactive calls. The calls are words filed in the database; no cut-off is given here.

Legend:
U-87 MG [1] = experiment: Cytotoxicity against human U87 cells assessed as reduction in cell viability at 0.001 to 10 uM incubated for 72 hrs by AlamarBlue assay; format: functional, cell-based; conditions: U-87MG ATCC
In short: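 U87 cells, grown in DMEM/F12 with 10% FBS, seeded at 5000/well and left overnight. Compounds added in protein-free hybridoma medium (PFHM II) to final 0.001–10 μM and incubated 72 h at 37 °C. Viability read by AlamarBlue, 2 h, fluorescence Ex/Em 560/590 nm. IC50 taken relative to the lowest concentration beyond which no further cell death occurs.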

[2] = Drug localization in lysosome of human U87 cells at 20 uM incubated for 45 mins by Lysotracker staining-based confocal fluorescence microscopy; format: ADME; conditions: u-87mg atcc, 0.75 h
In short: (§1)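 U87 cells seeded at 10 000/well in imaging chambers and left overnight. Exposed to 20 μM compound in FluoroBrite DMEM for 45 min at 37 °C, then washed with HBSS. Stained 15 min with LysoTracker (1:10 000) or MitoTracker (1:15 000), plus NucBlue nuclear stain. Imaged live by confocal microscopy at 60×, dye excited at 633 nm. Colocalization scored by Pearson's correlation coefficient.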

[3] = Drug localization in mitochondria of human U87 cells at 20 uM incubated for 45 mins by Mitotracker staining-based confocal fluorescence microscopy; format: ADME; conditions: u-87mg atcc, 0.75 h; in short: as §1
U-87 MG [4] = experiment: Cytotoxicity against human U87 cells assessed as reduction in cell viability incubated for 72 hrs by AlamarBlue assay; format: functional, cell-based, U-87MG ATCC
[5] = Drug metabolism in mouse serum assessed as 2-((E)-2-((E)-2-((2-Carboxyethyl)thio)-3-(2-((E)-1-(5-carboxypentyl)-3,3-dimethylindolin-2-ylidene)ethylidene)cyclohex-1-en-1-yl)vinyl)-1-(5-carboxypentyl)-3,3-dimethyl-3H-indol-1-ium chloride formation at 50 uM by HPLC analysis; format: ADME, cell-free
In short: (§2)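 Compound at 50 μM in commercial mouse serum at 37 °C. Followed by C4 HPLC with 780 nm absorbance; the metabolite was identified by MS and by coelution with a synthesized standard. Variant conditions: protease/phosphatase inhibitor cocktail premixed at 10% in serum, or incubation at low temperature.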

[6] = Drug uptake in Fox1nu mouse xenografted with luciferase and RFP reporter expressing human U87 cells assessed as increase in fluorescence signal in at retro-orbital vein at 10 mg/kg, iv measured after 30 mins post drug administration by fluorescence imaging analysis; format: ADME, organism-based; conditions: in vivo, 0.5 h
In short: (§3)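 Xenograft mice carried subcutaneous U87-RFP-LUC flank tumors. Each received 10 mg/kg by retro-orbital i.v. injection in vehicle (2% DMSO, 9% ethanol, 9% BSA in PBS). Whole-body NIR fluorescence (ex 745/em 840 nm, radiant efficiency) imaged on IVIS under isoflurane at set times after injection. For organ signal, tumor and organs were dissected and imaged ex vivo.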

[7] = Drug metabolism in mouse serum assessed as 2-((E)-2-((E)-2-((2-Carboxyethyl)thio)-3-(2-((E)-1-(5-carboxypentyl)-3,3-dimethylindolin-2-ylidene)ethylidene)cyclohex-1-en-1-yl)vinyl)-1-(5-carboxypentyl)-3,3-dimethyl-3H-indol-1-ium chloride formation at low temperature at 50 uM by HPLC analysis; format: ADME, cell-free; in short: as §2
HEK293 = experiment: Cytotoxicity against human HEK293 cells assessed as reduction in cell viability at 0.0001 to 10 uM incubated for 72 hrs by AlamarBlue assay; format: cell-based; conditions: hek293, 72 h
In short: (§4)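 LN18 and LN229 cells in DMEM with 5% FBS; HEK293 in DMEM/F12 with 10% FBS. Seeded at 2500/well and left overnight. Compounds added in PFHM II to final 0.0001–10 μM for 72 h. Viability by AlamarBlue, fluorescence Ex/Em 560/590 nm.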

[8] = Drug uptake in large intestine of Fox1nu mouse xenografted with luciferase and RFP reporter expressing human U87 cells at 10 mg/kg, iv measured after 2 hrs post drug administration by fluorescence imaging analysis; format: ADME, organism-based, U-87MG ATCC; conditions: in vivo; in short: as §3
[9] = Half life in mouse serum at 50 uM incubated for 360 mins by HPLC analysis; format: ADME, cell-free; in short: as §2
[10] = Half life of compound in human U87 tumor homogenate at 50 uM measured upto 72 hrs by HPLC analysis; format: ADME, U-87MG ATCC
In short: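 Tumor homogenate prepared from U87 xenograft tissue in RIPA buffer (on ice), clarified by centrifugation and 0.2 μm filtration. Compound at 50 μM incubated at 37 °C for up to 72 h. Samples run on analytical C4 HPLC (5–90% MeCN gradient, 0.1% TFA) with 780 nm absorbance. Peak area normalized over time.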

[11] = Drug uptake in tumor of Fox1nu mouse xenografted with luciferase and RFP reporter expressing human U87 cells at 10 mg/kg, iv measured after 2 days post drug administration by fluorescence imaging analysis; format: ADME, organism-based, Neoplasm, U-87MG ATCC; conditions: in vivo, 48 h; in short: as §3
LN-18 = experiment: Cytotoxicity against human LN18 cells assessed as reduction in cell viability at 0.0001 to 10 uM incubated for 72 hrs by AlamarBlue assay; format: functional, cell-based; in short: as §4
[12] = Drug uptake in kidney of Fox1nu mouse xenografted with luciferase and RFP reporter expressing human U87 cells at 10 mg/kg, iv measured after 2 days post drug administration by fluorescence imaging analysis; format: ADME, organism-based, U-87MG ATCC; conditions: in vivo, 48 h; in short: as §3
[13] = Drug uptake in kidney of Fox1nu mouse xenografted with luciferase and RFP reporter expressing human U87 cells at 10 mg/kg, iv measured after 2 hrs post drug administration by fluorescence imaging analysis; format: ADME, organism-based, U-87MG ATCC; conditions: in vivo; in short: as §3
[14] = Drug uptake in liver of Fox1nu mouse xenografted with luciferase and RFP reporter expressing human U87 cells at 10 mg/kg, iv measured after 2 hrs post drug administration by fluorescence imaging analysis; format: ADME, organism-based, U-87MG ATCC; conditions: in vivo; in short: as §3
[15] = Drug uptake in liver of Fox1nu mouse xenografted with luciferase and RFP reporter expressing human U87 cells at 10 mg/kg, iv measured after 2 days post drug administration by fluorescence imaging analysis; format: ADME, organism-based, U-87MG ATCC; conditions: in vivo, 48 h; in short: as §3
[16] = Time taken for drug metabolism in mouse serum at 50 uM by HPLC analysis; format: ADME, cell-free; in short: as §2
[17] = Drug metabolism in mouse serum assessed as 2-((E)-2-((E)-2-((2-Carboxyethyl)thio)-3-(2-((E)-1-(5-carboxypentyl)-3,3-dimethylindolin-2-ylidene)ethylidene)cyclohex-1-en-1-yl)vinyl)-1-(5-carboxypentyl)-3,3-dimethyl-3H-indol-1-ium chloride formation at 50 uM in presence of protease and phosphatase by HPLC analysis; format: ADME, cell-free; in short: as §2
U-87 MG [18] = experiment: Antitumor activity against luciferase and RFP reporter expressing human U87 cells xenografted in Fox1nu mouse assessed as decrease in tumor burden at 10 mg/kg, iv administered at day 4 and day 8 post inoculation and six injections weekly measured after 5 weeks by bioluminescence imaging analysis; format: functional, organism-based; conditions: U-87MG ATCC
LN-229 = experiment: Cytotoxicity against human LN229 cells assessed as reduction in cell viability at 0.0001 to 10 uM incubated for 72 hrs by AlamarBlue assay; format: functional, cell-based; in short: as §4
[19] = Drug uptake in Fox1nu mouse xenografted with luciferase and RFP reporter expressing human U87 cells assessed as increase in fluorescence signal in liver at 10 mg/kg, iv measured after 30 mins post drug administration by fluorescence imaging analysis; format: ADME, organism-based; conditions: in vivo, 0.5 h; in short: as §3
[20] = Drug uptake in Fox1nu mouse xenografted with luciferase and RFP reporter expressing human U87 cells assessed as decrease in drug residual at 10 mg/kg, iv measured at 144 hrs post drug administration by fluorescence imaging analysis relative to control; format: ADME, organism-based; conditions: in vivo; in short: as §3
[21] = Toxicity in […] mouse xenografted with luciferase and RFP reporter expressing human U87 cells assessed as effect on body weight at 10 mg/kg, iv administered at day 4 and day 8 post inoculation and six injections weekly measured after 5 weeks; format: organism-based; conditions: in vivo, 840 h
[22] = Drug uptake in tumor of Fox1nu mouse xenografted with luciferase and RFP reporter expressing human U87 cells at 10 mg/kg, iv measured after 2 hrs post drug administration by fluorescence imaging analysis; format: ADME, organism-based, Neoplasm, U-87MG ATCC; conditions: in vivo; in short: as §3
[23] = Drug uptake in Fox1nu mouse xenografted with luciferase and RFP reporter expressing human U87 cells assessed as increase in fluorescence signal in tumor at 10 mg/kg, iv measured after 30 mins post drug administration by fluorescence imaging analysis; format: ADME, organism-based; conditions: in vivo, 0.5 h; in short: as §3
[24] = Drug uptake in lung of Fox1nu mouse xenografted with luciferase and RFP reporter expressing human U87 cells at 10 mg/kg, iv measured after 2 hrs post drug administration by fluorescence imaging analysis; format: ADME, organism-based, U-87MG ATCC; conditions: in vivo; in short: as §3
[25] = Drug uptake in Fox1nu mouse xenografted with luciferase and RFP reporter expressing human U87 cells assessed as decrease in drug residual at 10 mg/kg, iv measured […] post drug administration by fluorescence imaging analysis relative to control; format: ADME, organism-based; conditions: in vivo, 48 h, in the assay text read “48 hrs” for “24 hrs”; in short: as §3
[26] = Drug uptake in small intestine of Fox1nu mouse xenografted with luciferase and RFP reporter expressing human U87 cells assessed as decrease in drug residual at 10 mg/kg, iv measured after 2 hrs post drug administration by fluorescence imaging analysis; format: ADME, organism-based, U-87MG ATCC; conditions: in vivo; in short: as §3

CC1(C)C(/C=C/C2=C(SCCC(=O)Nc3ccn([C@H]4C[C@H](O)[C@@H](CO)O4)c(=O)n3)C(=C/C=C3/N(CCCCS(=O)(=O)O)c4ccccc4C3(C)C)/CCC2)=[N+](CCCCS(=O)(=O)O)c2ccccc21
Activity (U-87 MG [1]): Active

CC1(C)C(/C=C/C2=C(Cl)C(=C/C=C3/N(CCCCCC(=O)O)c4ccccc4C3(C)C)/CCC2)=[N+](CCCCS(=O)(=O)O)c2ccccc21.[Cl-]
Drug uptake [2]: Active
Drug uptake [3]: Active

CCCN1/C(=C/C=C2\CCCC(/C=C/C3=[N+](CCC)c4ccccc4C3(C)C)=C2Cl)C(C)(C)c2ccccc21.[Cl-]
Drug uptake [2]: Active
Drug uptake [3]: Active
IC50 (U-87 MG [4]): 7100 nM

CC1(C)C(/C=C/C2=C(Cl)C(=C/C=C3/N(CCCCS(=O)(=O)O)c4ccccc4C3(C)C)/CCC2)=[N+](CCCCS(=O)(=O)O)c2ccccc21.[Cl-]
Drug uptake [2]: Active
Drug uptake [3]: Active

CCCN1/C(=C/C=C2\CCCC(/C=C/C3=[N+](CCC)c4ccccc4C3(C)C)=C2SCCC(=O)Nc2ccn([C@@H]3O[C@H](CO)[C@@H](O)C3(F)F)c(=O)n2)C(C)(C)c2ccccc21.[Cl-]
Drug uptake [2]: Active
Drug uptake [3]: Active

CC1(C)C(/C=C/C2=C(SCCC(=O)Nc3ccn([C@@H]4O[C@H](CO)[C@@H](O)C4(F)F)c(=O)n3)C(=C/C=C3/N(CCCCCC(=O)O)c4ccccc4C3(C)C)/CCC2)=[N+](CCCCCC(=O)O)c2ccccc21.[Cl-]
Drug metabolism [5]: Metabolite_Detected
Drug uptake [6]: Active
Drug metabolism [7]: Metabolite_Notdetected
Activity (HEK293): Toxic
Drug uptake [8]: Active
Drug uptake [2]: Active
half-life at 50 µM [9]: 1 h
half-life at 50 µM [10]: 60 h
Drug uptake [11]: Active
Drug uptake [3]: Active
Activity (LN-18): Active
Drug uptake [12]: Active
Drug uptake [13]: Active
Drug uptake [14]: Active
Drug uptake [15]: Active
Time [16]: 3 h
Drug metabolism [17]: Metabolite_Notdetected
Activity (U-87 MG [18]): Active
Activity (LN-229): Active
Drug uptake [19]: Active
fold change (FC) [20]: 100
Activity [21]: Non-Toxic
Drug uptake [22]: Active
Drug uptake [23]: Active
Drug uptake [24]: Active
fold change (FC) [25]: 10
Drug uptake [26]: Active
IC50 (U-87 MG [4]): 20.9 nM

O=C(CCS)Nc1ccn([C@@H]2O[C@H](CO)[C@@H](O)C2(F)F)c(=O)n1
IC50 (U-87 MG [4]): 11 nM
